Tests used:
[1] = molecular target: Mitogen-activated protein kinase 8 (Homo sapiens, UniProt P45983); assay: Inhibition of JNK1-mediated ATF2 phosphorylation
[2] = molecular target: Mitogen-activated protein kinase 9 (Homo sapiens, UniProt P45984); assay: Inhibition of JNK2-mediated ATF2 phosphorylation
[3] = molecular target: c-Jun N-terminal kinase, JNK (Homo sapiens, UniProt P45983+P53779+P45984); assay: Inhibition of cJun phosphorylation in HepG2 cell line
Activated CDC42 kinase 1 = Activated CDC42 kinase 1 (Homo sapiens, UniProt Q07912); assay: Inhibition of CDC42
Activated CDC42 kinase 1, sequence (Q07912 whole entry): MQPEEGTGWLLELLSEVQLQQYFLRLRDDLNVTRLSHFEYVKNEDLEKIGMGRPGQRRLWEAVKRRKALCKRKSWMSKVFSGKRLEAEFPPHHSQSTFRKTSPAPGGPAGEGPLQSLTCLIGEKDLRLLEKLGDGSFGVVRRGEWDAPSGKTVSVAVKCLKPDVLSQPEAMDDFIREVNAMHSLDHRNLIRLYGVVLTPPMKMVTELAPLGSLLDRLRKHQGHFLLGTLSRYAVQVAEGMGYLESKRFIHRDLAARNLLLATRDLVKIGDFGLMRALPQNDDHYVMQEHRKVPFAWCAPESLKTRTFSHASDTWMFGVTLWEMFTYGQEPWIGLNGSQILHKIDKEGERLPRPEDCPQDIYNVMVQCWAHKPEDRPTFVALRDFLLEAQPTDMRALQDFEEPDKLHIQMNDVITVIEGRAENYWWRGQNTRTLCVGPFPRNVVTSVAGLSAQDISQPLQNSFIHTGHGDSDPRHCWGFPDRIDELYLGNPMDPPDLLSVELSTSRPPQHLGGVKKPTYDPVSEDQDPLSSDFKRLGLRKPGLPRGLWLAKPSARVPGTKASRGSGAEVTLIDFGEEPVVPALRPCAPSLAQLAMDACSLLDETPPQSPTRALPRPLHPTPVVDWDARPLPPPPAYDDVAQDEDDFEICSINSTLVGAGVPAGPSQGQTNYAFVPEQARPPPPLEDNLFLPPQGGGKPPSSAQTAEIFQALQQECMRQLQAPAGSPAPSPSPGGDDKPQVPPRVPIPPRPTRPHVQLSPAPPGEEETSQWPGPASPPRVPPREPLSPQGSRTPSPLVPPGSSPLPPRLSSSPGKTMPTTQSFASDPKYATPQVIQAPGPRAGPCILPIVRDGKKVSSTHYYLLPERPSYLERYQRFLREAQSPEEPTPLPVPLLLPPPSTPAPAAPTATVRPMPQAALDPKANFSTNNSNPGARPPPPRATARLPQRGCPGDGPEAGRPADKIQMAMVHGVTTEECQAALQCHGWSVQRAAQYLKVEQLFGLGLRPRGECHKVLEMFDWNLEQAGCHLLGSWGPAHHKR
Procedure, shortened: (§1)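 Recombinant kinases were commercial, or baculovirus-expressed and purified by His-tag or GST affinity. Each was incubated 1 h with biotinylated substrate peptide (2 µM), γ-[33P]-ATP (5 µM) and inhibitor (3-10000 nM, 2% DMSO) in 25 mM Hepes pH 7.5, 10 mM MgCl2, Na3VO4. Reactions were stopped with EDTA/NaCl and read by streptavidin FlashPlate capture. IC50 came from titrations, converted to Ki by Cheng-Prusoff.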

[4] = molecular target: T1, Calcium/calmodulin-dependent protein kinase type IV (Homo sapiens, UniProt Q16566); assay: Inhibition of CaMK4; procedure, shortened: as §1
T1 sequence (Q16566 whole entry): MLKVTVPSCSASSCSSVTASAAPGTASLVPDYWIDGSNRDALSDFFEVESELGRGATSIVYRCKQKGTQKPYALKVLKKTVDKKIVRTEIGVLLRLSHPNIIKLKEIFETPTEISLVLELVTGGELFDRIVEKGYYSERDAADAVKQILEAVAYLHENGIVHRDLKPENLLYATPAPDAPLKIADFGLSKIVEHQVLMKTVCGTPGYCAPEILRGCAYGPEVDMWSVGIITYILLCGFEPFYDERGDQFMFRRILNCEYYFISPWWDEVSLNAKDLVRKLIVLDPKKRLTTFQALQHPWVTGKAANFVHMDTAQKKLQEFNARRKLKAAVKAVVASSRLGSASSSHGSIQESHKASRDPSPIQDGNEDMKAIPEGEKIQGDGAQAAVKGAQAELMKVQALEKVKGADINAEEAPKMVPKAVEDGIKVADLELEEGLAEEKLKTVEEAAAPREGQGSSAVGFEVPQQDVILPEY

[5] = molecular target: Mitogen-activated protein kinase 10 (Homo sapiens, UniProt P53779); assay: Inhibition of JNK3-mediated ATF2 phosphorylation
Mitogen-activated protein kinase 10, sequence (P53779 whole entry): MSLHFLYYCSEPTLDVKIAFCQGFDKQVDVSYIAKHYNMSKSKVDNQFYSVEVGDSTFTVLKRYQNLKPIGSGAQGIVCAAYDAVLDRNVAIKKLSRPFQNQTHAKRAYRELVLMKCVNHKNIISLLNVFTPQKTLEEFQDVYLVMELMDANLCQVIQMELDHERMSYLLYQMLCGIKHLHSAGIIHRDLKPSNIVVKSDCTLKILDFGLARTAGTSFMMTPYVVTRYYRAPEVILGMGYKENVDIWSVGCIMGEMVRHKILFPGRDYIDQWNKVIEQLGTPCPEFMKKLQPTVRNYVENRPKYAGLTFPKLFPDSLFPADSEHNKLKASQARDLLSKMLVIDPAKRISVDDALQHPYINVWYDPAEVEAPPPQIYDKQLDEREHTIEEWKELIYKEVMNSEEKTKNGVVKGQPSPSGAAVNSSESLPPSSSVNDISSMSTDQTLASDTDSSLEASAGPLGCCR

[6] = molecular target: T2, Serine/threonine-protein kinase Sgk1 (Homo sapiens, UniProt O00141); assay: Inhibition of SGK
T2 sequence (O00141 whole entry): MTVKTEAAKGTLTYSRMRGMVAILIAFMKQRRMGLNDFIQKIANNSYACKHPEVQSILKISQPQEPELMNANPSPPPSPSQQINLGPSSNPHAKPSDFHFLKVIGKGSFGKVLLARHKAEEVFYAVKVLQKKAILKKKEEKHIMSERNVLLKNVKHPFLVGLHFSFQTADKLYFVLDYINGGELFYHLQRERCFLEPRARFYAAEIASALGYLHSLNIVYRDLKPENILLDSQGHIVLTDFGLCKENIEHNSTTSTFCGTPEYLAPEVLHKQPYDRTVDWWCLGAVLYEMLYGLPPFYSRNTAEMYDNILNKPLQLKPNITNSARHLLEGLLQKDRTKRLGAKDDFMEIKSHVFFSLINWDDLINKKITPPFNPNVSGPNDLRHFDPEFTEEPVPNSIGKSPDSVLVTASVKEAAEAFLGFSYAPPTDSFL

[7] = Half life in iv dosed Sprague-Dawley rat; assay type: ADME, organism-based; conditions: in vivo
Procedure, shortened: (§2)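 Sprague-Dawley rats received 5 mg/kg intravenously. Half-life is reported in hours. AUC is total drug exposure after iv dosing, from t = 0 to t = ∞, in µg·h/mL.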

[8] = Volume of distribution at steady state in iv dosed Sprague-Dawley rat; assay type: ADME, organism-based; conditions: in vivo, read-out: Vss
[9] = Volume of distribution in iv dosed Sprague-Dawley rat; assay type: ADME, organism-based; conditions: in vivo, read-out: Vdss
[10] = AUC in iv dosed Sprague-Dawley rat; assay type: ADME, organism-based; conditions: plasma; procedure, shortened: as §2
[11] = Plasma clearance in iv dosed Sprague-Dawley rat; assay type: ADME, organism-based
[12] = Half life in po dosed Sprague-Dawley rat; assay type: ADME, organism-based; conditions: in vivo
Procedure, shortened: (§3)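 Sprague-Dawley rats were dosed orally. Oral half-life is reported in hours and Cmax as the maximum plasma concentration in µM. AUC is total oral exposure from t = 0 to t = ∞, in µg·h/mL.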

[13] = Cmax in po dosed Sprague-Dawley rat; assay type: ADME, organism-based; set-up: route oral; conditions: in vivo; procedure, shortened: as §3
[14] = Tmax in po dosed Sprague-Dawley rat; assay type: ADME, organism-based; conditions: in vivo
[15] = AUC in po dosed Sprague-Dawley rat; assay type: ADME, organism-based; conditions: plasma; procedure, shortened: as §3
[16] = Oral bioavailability in Sprague-Dawley rat; assay type: ADME, organism-based; conditions: in vivo

Mitogen-activated protein kinase 8, sequence (P45983 whole entry): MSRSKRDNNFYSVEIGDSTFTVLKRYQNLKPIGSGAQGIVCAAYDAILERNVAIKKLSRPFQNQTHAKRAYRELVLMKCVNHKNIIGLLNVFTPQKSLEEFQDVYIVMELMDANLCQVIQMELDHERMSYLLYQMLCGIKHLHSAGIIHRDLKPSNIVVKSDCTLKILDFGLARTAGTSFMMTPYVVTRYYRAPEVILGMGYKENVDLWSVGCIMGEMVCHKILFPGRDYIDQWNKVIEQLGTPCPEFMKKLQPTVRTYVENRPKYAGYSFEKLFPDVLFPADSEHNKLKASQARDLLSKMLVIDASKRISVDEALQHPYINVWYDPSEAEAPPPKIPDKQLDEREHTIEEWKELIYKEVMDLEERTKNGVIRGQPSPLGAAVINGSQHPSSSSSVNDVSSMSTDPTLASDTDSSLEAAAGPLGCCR
Mitogen-activated protein kinase 9, sequence (P45984 whole entry): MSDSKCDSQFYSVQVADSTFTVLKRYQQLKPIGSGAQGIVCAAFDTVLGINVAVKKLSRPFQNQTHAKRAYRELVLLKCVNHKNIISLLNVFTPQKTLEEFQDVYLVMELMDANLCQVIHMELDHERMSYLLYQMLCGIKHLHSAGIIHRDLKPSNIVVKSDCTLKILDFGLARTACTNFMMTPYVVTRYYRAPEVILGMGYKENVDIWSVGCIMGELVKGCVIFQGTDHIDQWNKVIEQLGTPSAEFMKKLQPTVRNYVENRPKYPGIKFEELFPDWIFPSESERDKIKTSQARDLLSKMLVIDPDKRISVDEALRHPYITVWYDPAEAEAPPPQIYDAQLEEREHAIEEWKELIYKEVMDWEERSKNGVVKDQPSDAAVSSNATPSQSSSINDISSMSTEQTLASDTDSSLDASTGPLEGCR

For CCOc1nc(NC(=O)Cc2ccccc2OC)cc(N)c1C#N, the IC50 [1] was 120 nM, the IC50 [2] was 260 nM and the EC50 [3] was 1400 nM.

With CCOc1nc(NC(C)=O)cc(C)c1C#N the IC50 [1] was over 10000 nM and the IC50 [2] was over 10000 nM.

Compound CCOc1nc(NC(=O)Cc2cc(OC)c(S(C)(=O)=O)cc2OC)cc(N)c1C#N has a Ki (Activated CDC42 kinase 1) of over 9500 nM, a Ki [4] of over 8600 nM and a Ki [5] of 72 nM. The Ki [6] was over 9400 nM, the half-life [7] was 2 h and the Vd [8] was 1.5 L/kg. The Vd [9] was 4.7 L/kg, the AUC [10] was 3500 ng·h/mL and the clearance [11] was 25 mL/min/kg. For the same compound, the half-life [12] was 1.5 h, the Cmax [13] was 1360 nM and the Tmax [14] was 0.5 h. The AUC [15] was 1100 ng·h/mL and the bioavailability [16] was 31%.

For CCCCSc1nc(NC(C)=O)cc(N)c1C#N, the IC50 [1] was 8900 nM and the IC50 [2] was over 10000 nM.

COc1ccc(OC)c(CC(=O)Nc2cc(N)c(C#N)c(Br)n2)c1 showed an IC50 [1] of 1700 nM and an IC50 [2] of over 10000 nM.

For CCOc1nc(NC(=O)Cc2cccc(OC)c2)cc(N)c1C#N, the IC50 [1] was 210 nM, the IC50 [2] was 310 nM and the EC50 [3] was 2500 nM.

For CCOc1nc(NC(=O)Cc2cc(OC)c(NC(C)=O)cc2OC)cc(N)c1C#N, the IC50 [1] was 35 nM, the IC50 [2] was 26 nM and the EC50 [3] was 280 nM.

In the case of CC(=O)Nc1cc(N)c(C#N)c(OC2CCOC2)n1 (stereo unspecified), the IC50 [1] is reported as 890 nM and the IC50 [2] is reported as 2900 nM.

For CCCCN(CCCC)CC(=O)Nc1cc(N)c(C#N)c(OCC)n1, the IC50 [1] was 3500 nM and the IC50 [2] was over 10000 nM.

COc1cc(S(C)(=O)=O)c(OC)cc1CC(=O)Nc1cc(N)c(C#N)c(OC(C)C)n1 showed a Ki (Activated CDC42 kinase 1) of over 9500 nM, a Ki [4] of over 8600 nM and a Ki [6] of over 9400 nM. It also gave a half-life [7] of 2 h, a Vd [8] of 1.6 L/kg and a Vd [9] of 8.6 L/kg. The AUC [10] was 2200 ng·h/mL, the clearance [11] was 50 mL/min/kg and the half-life [12] was 2.9 h. For the same compound, the Cmax [13] was 80 nM, the Tmax [14] was 0.75 h and the AUC [15] was 120 ng·h/mL. The bioavailability [16] was 5.7%.

Work on CCCCNC(=O)C1CCN(CC(=O)Nc2cc(N)c(C#N)c(OCC)n2)CC1 yielded an IC50 [1] of 69 nM, an IC50 [2] of 180 nM and an EC50 [3] of over 10000 nM.

CCOc1cc(NC(C)=O)nc(N)c1C#N showed an IC50 [1] of over 10000 nM and an IC50 [2] of over 10000 nM.

CCOc1cccc(NC(C)=O)n1 gave an IC50 [2] of over 10000 nM.

Work on CCOc1nc(NC(=O)Cc2ccccc2Cl)cc(N)c1C#N yielded an IC50 [1] of 1100 nM and an IC50 [2] of 4900 nM.

For CCOc1nc(NC(=O)Cc2cc(OC)c(S(C)(=O)=O)cc2OC)cc(N)c1Cl, the Ki (Activated CDC42 kinase 1) was over 9500 nM, the Ki [4] was over 8600 nM and the Ki [5] was 61 nM. For the same compound, the Ki [6] was over 9400 nM, the half-life [7] was 0.8 h and the Vd [8] was 1.6 L/kg. For the same compound, the Vd [9] was 2 L/kg, the AUC [10] was 3000 ng·h/mL and the clearance [11] was 28.3 mL/min/kg. For the same compound, the half-life [12] was 2.1 h, the Cmax [13] was 1420 nM and the Tmax [14] was 0.67 h. It also gave an AUC [15] of 1500 ng·h/mL and a bioavailability [16] of 49%.

For CCOc1nc(NCCc2cc(OC)ccc2OC)cc(N)c1C#N, the IC50 [1] was over 10000 nM and the IC50 [2] was over 10000 nM.

COc1ccc(OC)c(CC(=O)Nc2cc(N)c(C#N)c(OCCS(C)(=O)=O)n2)c1 showed an IC50 [1] of 400 nM and an IC50 [2] of 740 nM.

Compound CCOc1nc(NC(=O)Cc2cc(Br)ccc2Br)cc(N)c1C#N has an IC50 [1] of 3000 nM and an IC50 [2] of over 10000 nM.

In the case of CCCCNCC(=O)Nc1cc(N)c(C#N)c(OCC)n1, the IC50 [1] is reported as 6300 nM and the IC50 [2] is reported as over 10000 nM.

Work on CCOc1nc(NC(=O)CN2CCC(C(=O)NC(C)C)CC2)cc(N)c1C#N yielded an IC50 [1] of 87 nM, an IC50 [2] of 130 nM and an EC50 [3] of 3900 nM.

Work on CCOc1nc(NC(=O)OC)cc(N)c1C#N yielded an IC50 [1] of over 10000 nM and an IC50 [2] of over 10000 nM.

Compound CCCCOc1nc(NC(C)=O)cc(N)c1C#N has an IC50 [1] of 2100 nM and an IC50 [2] of 4660 nM.

Work on CCOc1nc(NC(=O)CN2CCCCC2)cc(N)c1C#N yielded an IC50 [1] of 510 nM and an IC50 [2] of 3400 nM.

Compound COc1ccc(OC)c(CC(=O)Nc2cc(N)c(C#N)cn2)c1 has an IC50 [1] of 2600 nM and an IC50 [2] of 5100 nM.

Compound CC(=O)Nc1cc(N)c(C#N)c(NC(C)C)n1 has an IC50 [1] of 910 nM and an IC50 [2] of 3000 nM.

With CCOc1nc(NC(=O)CN2CCOCC2)cc(N)c1C#N the IC50 [1] was 270 nM and the IC50 [2] was 1200 nM.
